Source: ChEMBL document CHEMBL1250448, “Inhibitor hijacking of Akt activation” (Nat Chem Biol, 2009)

Assays:
[1] = biological target: T1, Dual specificity mitogen-activated protein kinase kinase 6 (Homo sapiens) (UniProt P52564); test: Inhibition of MAP2K6 at 1 uM in presence of 100 uM ATP by Select Screen kinase assay relative to untreated control
T1 sequence (whole entry): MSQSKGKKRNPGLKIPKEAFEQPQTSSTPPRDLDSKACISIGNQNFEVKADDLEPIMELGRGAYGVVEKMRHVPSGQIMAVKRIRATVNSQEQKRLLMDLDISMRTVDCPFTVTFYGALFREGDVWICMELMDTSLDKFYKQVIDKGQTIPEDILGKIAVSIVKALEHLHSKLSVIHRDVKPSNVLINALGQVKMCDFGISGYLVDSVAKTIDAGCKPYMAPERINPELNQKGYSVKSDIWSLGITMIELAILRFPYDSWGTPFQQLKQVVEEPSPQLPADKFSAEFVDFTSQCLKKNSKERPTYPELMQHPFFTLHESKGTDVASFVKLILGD
In short: (§1)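 Single-concentration profiling at 1 μM against a panel of 220 purified kinases, run as an outsourced SelectScreen kinase profiling service. Activity is expressed as percent inhibition.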

[2] = biological target: Fibroblast growth factor receptor 2 (Homo sapiens) (UniProt P21802); test: Inhibition of FGFR2 at 1 uM in presence of 10 uM ATP by Select Screen kinase assay relative to untreated control; in short: as §1
Fibroblast growth factor receptor 2 (Homo sapiens), sequence (P21802 22-821 limits assumed): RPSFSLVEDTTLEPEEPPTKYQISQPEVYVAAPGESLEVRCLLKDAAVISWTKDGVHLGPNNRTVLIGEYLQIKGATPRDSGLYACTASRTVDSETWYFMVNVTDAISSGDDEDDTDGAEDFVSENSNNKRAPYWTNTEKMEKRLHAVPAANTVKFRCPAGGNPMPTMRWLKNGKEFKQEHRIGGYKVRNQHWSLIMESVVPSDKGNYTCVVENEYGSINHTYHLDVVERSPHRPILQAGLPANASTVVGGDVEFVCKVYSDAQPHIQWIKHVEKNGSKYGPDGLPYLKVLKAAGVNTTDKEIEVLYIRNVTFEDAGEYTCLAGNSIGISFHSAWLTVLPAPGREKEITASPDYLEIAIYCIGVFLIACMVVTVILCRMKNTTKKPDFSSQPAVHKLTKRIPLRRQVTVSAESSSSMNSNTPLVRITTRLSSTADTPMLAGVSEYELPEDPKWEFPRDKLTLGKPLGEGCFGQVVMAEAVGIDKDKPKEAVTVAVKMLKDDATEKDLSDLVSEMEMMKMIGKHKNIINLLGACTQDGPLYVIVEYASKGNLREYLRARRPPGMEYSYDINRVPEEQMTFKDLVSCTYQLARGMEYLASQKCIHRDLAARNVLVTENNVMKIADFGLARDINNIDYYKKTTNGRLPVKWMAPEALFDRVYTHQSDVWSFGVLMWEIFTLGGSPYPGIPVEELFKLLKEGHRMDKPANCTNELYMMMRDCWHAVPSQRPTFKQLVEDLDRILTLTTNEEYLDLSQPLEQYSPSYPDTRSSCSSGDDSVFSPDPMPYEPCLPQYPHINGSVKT

[3] = biological target: Serine/threonine-protein kinase MARK2 (Homo sapiens) (UniProt Q7KZI7); test: Inhibition of MARK2 at 1 uM in presence of 10 uM ATP by Select Screen kinase assay relative to untreated control; in short: as §1
Serine/threonine-protein kinase MARK2 (Homo sapiens), sequence (Q7KZI7 whole entry, canonical isoform): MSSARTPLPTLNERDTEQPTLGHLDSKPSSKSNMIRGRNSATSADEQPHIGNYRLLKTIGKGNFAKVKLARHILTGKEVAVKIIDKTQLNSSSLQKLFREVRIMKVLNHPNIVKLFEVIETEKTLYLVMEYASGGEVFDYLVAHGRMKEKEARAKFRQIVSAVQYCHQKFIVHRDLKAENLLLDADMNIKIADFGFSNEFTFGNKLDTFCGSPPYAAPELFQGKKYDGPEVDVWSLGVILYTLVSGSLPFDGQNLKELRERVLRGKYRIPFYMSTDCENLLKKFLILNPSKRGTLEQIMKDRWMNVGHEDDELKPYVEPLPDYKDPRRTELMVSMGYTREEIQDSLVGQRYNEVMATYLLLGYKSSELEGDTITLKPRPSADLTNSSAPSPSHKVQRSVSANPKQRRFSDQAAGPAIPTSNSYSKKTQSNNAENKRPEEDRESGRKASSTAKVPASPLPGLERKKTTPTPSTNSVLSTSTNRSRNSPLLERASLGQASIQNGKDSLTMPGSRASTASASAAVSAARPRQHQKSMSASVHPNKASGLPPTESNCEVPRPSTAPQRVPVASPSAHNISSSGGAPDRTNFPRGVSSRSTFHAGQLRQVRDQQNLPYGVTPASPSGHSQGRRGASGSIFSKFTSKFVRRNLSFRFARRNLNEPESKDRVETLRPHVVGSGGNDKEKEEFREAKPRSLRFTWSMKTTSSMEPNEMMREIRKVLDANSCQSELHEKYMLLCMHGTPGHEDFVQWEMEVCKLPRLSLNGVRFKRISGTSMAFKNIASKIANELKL

[4] = biological target: Phosphorylase b kinase gamma catalytic chain, skeletal muscle/heart isoform (Homo sapiens) (UniProt Q16816); test: Inhibition of PHKG1 at 1 uM in presence of 100 uM ATP by Select Screen kinase assay relative to untreated control
Phosphorylase b kinase gamma catalytic chain, skeletal muscle/heart isoform (Homo sapiens), sequence (Q16816 whole entry, looked up, canonical isoform): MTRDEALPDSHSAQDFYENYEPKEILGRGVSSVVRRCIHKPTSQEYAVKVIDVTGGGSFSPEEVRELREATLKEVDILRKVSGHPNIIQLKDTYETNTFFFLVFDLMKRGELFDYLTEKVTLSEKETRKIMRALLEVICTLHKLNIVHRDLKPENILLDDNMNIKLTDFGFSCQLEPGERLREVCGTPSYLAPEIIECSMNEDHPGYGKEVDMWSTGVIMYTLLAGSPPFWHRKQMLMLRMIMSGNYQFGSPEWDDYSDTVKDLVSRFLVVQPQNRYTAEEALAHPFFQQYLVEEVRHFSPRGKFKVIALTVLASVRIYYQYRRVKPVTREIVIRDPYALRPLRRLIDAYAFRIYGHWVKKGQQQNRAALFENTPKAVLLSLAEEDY
In short: (§2)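 Commercial SelectScreen profiling panel of 220 purified kinases. Each kinase was tested at a single inhibitor concentration of 1 μM, and activity was expressed as percent inhibition.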

[5] = biological target: Vascular endothelial growth factor receptor 3 (Homo sapiens) (UniProt P35916); test: Inhibition of FLT4 at 1 uM in presence of 10 uM ATP by Select Screen kinase assay relative to untreated control; in short: as §1
Vascular endothelial growth factor receptor 3 (Homo sapiens), sequence (P35916 whole entry): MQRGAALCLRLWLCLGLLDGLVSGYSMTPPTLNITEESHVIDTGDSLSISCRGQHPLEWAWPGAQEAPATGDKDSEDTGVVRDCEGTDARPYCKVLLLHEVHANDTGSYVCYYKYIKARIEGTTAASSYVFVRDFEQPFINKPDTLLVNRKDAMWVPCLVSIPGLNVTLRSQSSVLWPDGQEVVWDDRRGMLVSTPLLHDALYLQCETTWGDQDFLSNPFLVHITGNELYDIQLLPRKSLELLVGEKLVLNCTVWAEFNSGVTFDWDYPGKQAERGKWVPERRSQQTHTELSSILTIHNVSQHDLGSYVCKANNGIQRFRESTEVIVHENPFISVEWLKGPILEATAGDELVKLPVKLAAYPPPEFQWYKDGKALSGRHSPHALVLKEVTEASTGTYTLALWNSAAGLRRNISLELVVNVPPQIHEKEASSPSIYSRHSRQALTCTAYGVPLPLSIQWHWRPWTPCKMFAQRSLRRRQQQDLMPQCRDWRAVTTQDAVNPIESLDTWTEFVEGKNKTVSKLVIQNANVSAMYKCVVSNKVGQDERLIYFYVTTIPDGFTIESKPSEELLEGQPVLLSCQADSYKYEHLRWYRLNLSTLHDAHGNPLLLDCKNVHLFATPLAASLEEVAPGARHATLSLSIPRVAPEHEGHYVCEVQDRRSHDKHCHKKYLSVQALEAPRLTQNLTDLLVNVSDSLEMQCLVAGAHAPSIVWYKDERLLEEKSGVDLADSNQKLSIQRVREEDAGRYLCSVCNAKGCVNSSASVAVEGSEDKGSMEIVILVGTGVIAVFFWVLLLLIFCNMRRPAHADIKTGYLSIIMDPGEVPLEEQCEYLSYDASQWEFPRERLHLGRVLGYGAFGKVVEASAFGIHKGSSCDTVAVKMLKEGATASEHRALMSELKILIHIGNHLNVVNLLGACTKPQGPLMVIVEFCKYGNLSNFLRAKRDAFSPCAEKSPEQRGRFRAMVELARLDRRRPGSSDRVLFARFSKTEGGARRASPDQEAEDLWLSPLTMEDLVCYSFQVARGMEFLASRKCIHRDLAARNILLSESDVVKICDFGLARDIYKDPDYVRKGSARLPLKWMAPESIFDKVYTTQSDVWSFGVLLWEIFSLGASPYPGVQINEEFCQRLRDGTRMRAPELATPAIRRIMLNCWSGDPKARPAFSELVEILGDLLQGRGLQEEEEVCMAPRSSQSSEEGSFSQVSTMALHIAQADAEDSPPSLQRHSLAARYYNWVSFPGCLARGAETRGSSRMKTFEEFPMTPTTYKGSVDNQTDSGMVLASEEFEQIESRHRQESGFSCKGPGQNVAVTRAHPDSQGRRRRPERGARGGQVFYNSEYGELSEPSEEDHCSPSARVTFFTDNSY

[6] = biological target: T2, Testis-specific serine/threonine-protein kinase 1 (Homo sapiens) (UniProt Q9BXA7); test: Inhibition of STK22D at 1 uM in presence of 10 uM ATP by Select Screen kinase assay relative to untreated control; in short: as §2
T2 sequence (whole entry): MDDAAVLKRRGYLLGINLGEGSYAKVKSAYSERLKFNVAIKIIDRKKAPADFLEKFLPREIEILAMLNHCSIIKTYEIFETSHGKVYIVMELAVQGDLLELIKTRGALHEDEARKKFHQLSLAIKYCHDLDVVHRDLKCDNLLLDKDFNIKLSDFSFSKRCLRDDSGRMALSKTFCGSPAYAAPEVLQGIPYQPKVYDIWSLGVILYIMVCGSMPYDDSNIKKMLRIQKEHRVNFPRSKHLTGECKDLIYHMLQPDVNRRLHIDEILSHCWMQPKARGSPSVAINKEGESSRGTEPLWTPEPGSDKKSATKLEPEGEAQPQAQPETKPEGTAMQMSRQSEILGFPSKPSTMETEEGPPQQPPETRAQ

[7] = biological target: G protein-coupled receptor kinase 4 (Homo sapiens) (UniProt P32298); test: Inhibition of GRK4 at 1 uM in presence of 10 uM ATP by Select Screen kinase assay relative to untreated control; in short: as §1
G protein-coupled receptor kinase 4 (Homo sapiens), sequence (P32298 whole entry, looked up): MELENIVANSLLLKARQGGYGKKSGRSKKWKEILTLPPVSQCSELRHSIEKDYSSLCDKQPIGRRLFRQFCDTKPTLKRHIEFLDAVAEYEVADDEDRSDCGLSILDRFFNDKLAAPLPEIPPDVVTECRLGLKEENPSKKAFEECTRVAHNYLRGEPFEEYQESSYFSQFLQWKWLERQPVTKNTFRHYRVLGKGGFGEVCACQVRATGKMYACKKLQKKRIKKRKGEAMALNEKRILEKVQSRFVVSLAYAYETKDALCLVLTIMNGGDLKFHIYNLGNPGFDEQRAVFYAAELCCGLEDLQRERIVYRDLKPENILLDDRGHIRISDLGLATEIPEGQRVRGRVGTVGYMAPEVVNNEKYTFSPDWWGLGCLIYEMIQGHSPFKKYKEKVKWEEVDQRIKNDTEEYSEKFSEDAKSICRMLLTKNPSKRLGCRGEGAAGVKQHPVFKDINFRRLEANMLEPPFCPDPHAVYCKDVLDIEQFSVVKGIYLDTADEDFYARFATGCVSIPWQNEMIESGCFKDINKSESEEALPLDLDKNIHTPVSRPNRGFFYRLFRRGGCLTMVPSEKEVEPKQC

[8] = biological target: T3, Ephrin type-A receptor 1 (Homo sapiens) (UniProt P21709); test: Inhibition of EPHA1 at 1 uM in presence of 10 uM ATP by Select Screen kinase assay relative to untreated control
T3 sequence (whole entry): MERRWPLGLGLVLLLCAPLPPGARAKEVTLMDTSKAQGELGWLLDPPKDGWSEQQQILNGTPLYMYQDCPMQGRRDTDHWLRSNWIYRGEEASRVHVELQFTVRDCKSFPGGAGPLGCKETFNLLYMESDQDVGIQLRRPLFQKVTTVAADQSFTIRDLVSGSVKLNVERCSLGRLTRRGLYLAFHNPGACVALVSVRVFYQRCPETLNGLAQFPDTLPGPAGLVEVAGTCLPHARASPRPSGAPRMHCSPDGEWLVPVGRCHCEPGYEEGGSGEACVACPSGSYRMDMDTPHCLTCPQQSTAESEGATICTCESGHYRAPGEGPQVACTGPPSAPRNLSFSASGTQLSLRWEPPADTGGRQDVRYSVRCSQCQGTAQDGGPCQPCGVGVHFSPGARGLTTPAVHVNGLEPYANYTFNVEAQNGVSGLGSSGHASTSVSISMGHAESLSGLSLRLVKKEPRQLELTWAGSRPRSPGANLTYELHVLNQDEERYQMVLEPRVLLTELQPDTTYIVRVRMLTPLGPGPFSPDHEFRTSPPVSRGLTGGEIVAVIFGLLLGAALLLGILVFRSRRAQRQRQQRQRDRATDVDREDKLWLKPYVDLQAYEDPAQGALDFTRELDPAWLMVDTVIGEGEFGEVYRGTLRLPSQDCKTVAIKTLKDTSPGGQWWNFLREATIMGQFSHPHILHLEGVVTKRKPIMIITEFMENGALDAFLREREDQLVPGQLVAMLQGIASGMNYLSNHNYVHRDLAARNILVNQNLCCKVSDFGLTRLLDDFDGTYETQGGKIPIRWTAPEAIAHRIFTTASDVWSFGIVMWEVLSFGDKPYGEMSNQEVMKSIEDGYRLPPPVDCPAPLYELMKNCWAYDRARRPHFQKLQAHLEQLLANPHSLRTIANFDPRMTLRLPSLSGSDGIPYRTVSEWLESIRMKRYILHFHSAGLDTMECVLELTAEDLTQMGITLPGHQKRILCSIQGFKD
In short: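 Single-point screen at 1 μM against a panel of 220 purified kinases, run by Invitrogen staff as a SelectScreen profiling service. Read-out is percent inhibition of kinase activity.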

Row | Structure (SMILES) | inhibition [1] [%] | inhibition [2] [%] | inhibition [3] [%] | inhibition [4] [%] | inhibition [5] [%] | inhibition [6] [%] | inhibition [7] [%] | inhibition [8] [%]
1 | COc1ccccc1N1CCN(c2ncnc3[nH]nc(Br)c23)CC1 | 11 | 12 | 26 | 6 | 45 | 21 | 16 | 13
2 | Cc1n[nH]c2ccc(-c3cncc(OC[C@@H](N)Cc4c[nH]c5ccccc45)c3)cc12 | 40 | 3 | 68 | 76 | 1 | 71 | 72 | -1
3 | O=C(NCCCNc1nc(Nc2cccc(NC(=O)N3CCCC3)c2)ncc1I)c1cccs1 | 25 | 51 | 93 | 58 | 70 | 69 | 9 | 13
